Test results: paper PMC10187107 (Journal of Enzyme Inhibition and Medicinal Chemistry, 2023)
Where “and” joins values, the source holds several entries; their conditions need not be identical. Equal entries are not always repeated.

Assays:
[1] = ref GuideChem; cited from earlier work
r3β-HSD1 = molecular target: T1, r3β-HSD1 (Rattus norvegicus, UniProt P22071); test: r3β-HSD1 activity, conversion of P5 to P4 in rat testicular microsome; type: biochemical; details: for Residual r3β-HSD1 activity: 100 µM chemical, relative to DMSO control; for IC50: IC50, rat 3β-HSD1, testicular microsome, 0.2 µM P5, 0.2 mM NAD+, 30 min; for Mode action: rat 3β-HSD1, vs. P5, mixed model and Lineweaver-Burk plot; for increase of inhibitory effect relative to CUR: r3β-HSD1
T1 sequence (P22071 1-373): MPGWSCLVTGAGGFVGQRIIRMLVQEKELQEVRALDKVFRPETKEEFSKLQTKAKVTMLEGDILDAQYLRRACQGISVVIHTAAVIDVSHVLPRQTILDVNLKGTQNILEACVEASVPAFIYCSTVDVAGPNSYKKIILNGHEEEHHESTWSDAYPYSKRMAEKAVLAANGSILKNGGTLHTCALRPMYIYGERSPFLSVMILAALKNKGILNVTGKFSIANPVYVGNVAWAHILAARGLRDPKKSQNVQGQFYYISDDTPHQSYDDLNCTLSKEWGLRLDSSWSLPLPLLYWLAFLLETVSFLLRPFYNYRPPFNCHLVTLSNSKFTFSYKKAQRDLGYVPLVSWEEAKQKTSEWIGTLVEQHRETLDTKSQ
Procedure, shortened: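 Testes came from 90-day male Sprague-Dawley rats. Microsomes were isolated from homogenate in 0.25 M sucrose PBS (pH 7.2) by spins at 700, 14,500 and twice 105,000 ×g. Reactions used 5 µg microsomal protein, 0.2 µM P5 and 0.2 mM NAD+ in PBS for 30 min. […] P4 by HPLC-MS/MS with T-d5 internal standard; n = 4.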

h3β-HSD2 = molecular target: T2, h3β-HSD2 (Homo sapiens, UniProt P26439); test: h3β-HSD2 activity, conversion of P5 to P4 in KGN cell homogenate; type: biochemical; details: for Residual h3β-HSD2 activity: 100 µM chemical, relative to DMSO control; for IC50: IC50, human 3β-HSD2, KGN cell homogenate, 0.2 µM P5, 0.2 mM NAD+, 30 min; for Mode action: human 3β-HSD2, vs. P5, mixed model and Lineweaver-Burk plot
T2 sequence (P26439 1-372): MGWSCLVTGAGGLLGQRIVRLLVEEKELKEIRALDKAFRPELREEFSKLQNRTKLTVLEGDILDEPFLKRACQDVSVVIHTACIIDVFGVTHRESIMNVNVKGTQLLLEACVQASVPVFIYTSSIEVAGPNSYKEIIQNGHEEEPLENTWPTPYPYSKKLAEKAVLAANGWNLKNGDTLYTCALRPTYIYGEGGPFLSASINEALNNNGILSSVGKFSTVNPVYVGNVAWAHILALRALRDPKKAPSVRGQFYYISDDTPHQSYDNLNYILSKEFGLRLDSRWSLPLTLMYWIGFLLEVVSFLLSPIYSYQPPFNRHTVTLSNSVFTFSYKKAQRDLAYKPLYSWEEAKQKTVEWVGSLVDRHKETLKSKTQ

human 11β-HSD1 = details: cited from earlier work
human KGN cells = test: P4 output in human KGN cells under basal and FSK-stimulated conditions; type: cell-based; details: basal condition, 24 h
Procedure, shortened: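 KGN human granulosa-like cells grown in DMEM/F12 with 10% FBS and 1% antibiotics at 37 °C, 5% CO2. Seeded at 1 × 10^6 cells/well and treated for 24 h with 0, 10, 20 or 40 µM test compound, either without forskolin (basal) or with 10 µM forskolin. P4 in the medium was quantified by HPLC-MS/MS. n = 4; one-way ANOVA with Dunnett's test vs control.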

human 11β-HSD2 = details: cited from earlier work
human 17β-HSD3 = details: cited from earlier work
[2] = cited from earlier work

In the case of `COc1cc(CCC(=O)CC(=O)CCc2ccc(O)c(OC)c2)ccc1O` [THC, tetrahydrocurcumin], the LogP [1] is given as 3.691, the “Residual r3β-HSD1 activity” value (r3β-HSD1) is given as “around 50 % of the control” and the IC50 (r3β-HSD1) is given as 103 ± 11.6 µM. The “Residual h3β-HSD2 activity” value (h3β-HSD2) was ≥ 50 % of the control and the IC50 (h3β-HSD2) was 109 ± 19.2 µM.
In the case of `COc1cc(/C=C/C(=O)CC(=O)/C=C/c2ccc(O)c(OC)c2)ccc1O` [CUR, curcumin], the LogP [1] is given as 3.37, the IC50 (human 11β-HSD1) is given as ~10 µM and 10 to 15 µM and the “lowest concentration that markedly decreased basal P4 output” value (human KGN cells) is given as 20 µM. The IC50 (human 11β-HSD2) was ~14.5 µM and 10 to 15 µM, the Ki (r3β-HSD1) was 4.21 µM and the “Residual r3β-HSD1 activity” value (r3β-HSD1) was < 20 % of the control. The IC50 (r3β-HSD1) was 4.06 ± 1.1 µM, the “higher potency to inhibit r3β-HSD1 than h3β-HSD2” value (r3β-HSD1; r3β-HSD1 vs h3β-HSD2) was “about 3 fold” and the Mode action (r3β-HSD1) was “Mixed”. The IC50 (human 17β-HSD3) was ~67.3 µM and > 50 µM, the “clearance from the body” value [2] was “rapid clearance” and the “Residual h3β-HSD2 activity” value (h3β-HSD2) was < 25 % of the control. The Mode action (h3β-HSD2) was “Mixed”.
For `COc1cc(CCC(O)CC(O)CCc2ccc(O)c(OC)c2)ccc1O` (stereo not shown) [OHC, octahydrocurcumin], the “Residual h3β-HSD2 activity” value (h3β-HSD2) was ≥ 50 % of the control.
In the case of `O=C(/C=C/c1ccc(O)cc1)CC(=O)/C=C/c1ccc(O)cc1` [BDMC, bisdemethoxycurcumin], the “lowest concentration that markedly decreased basal P4 output” value (human KGN cells) is reported as 10 µM, the Ki (r3β-HSD1) is reported as 1.56 µM and the “Residual r3β-HSD1 activity” value (r3β-HSD1) is reported as < 20 % of the control. For the same molecule, the IC50 (r3β-HSD1) was 1.22 ± 0.31 µM, the “increase of inhibitory effect relative to CUR” value (r3β-HSD1) was 2 fold and the Mode action (r3β-HSD1) was “Mixed”. The half-lives [2] was 2 to 4 h, the Ki (h3β-HSD2) was 1.12 µM and the “Residual h3β-HSD2 activity” value (h3β-HSD2) was < 25 % of the control. The IC50 (h3β-HSD2) was 1.68 ± 0.39 µM and the Mode action (h3β-HSD2) was “Competitive”.
In the case of `COc1cc(/C=C/C(O)=C/C(=O)/C=C/c2ccc(O)cc2)ccc1O` [DMC, demethoxycurcumin], the “lowest concentration that markedly decreased basal P4 output” value (human KGN cells) is reported as 10 µM, the Ki (r3β-HSD1) is reported as 2.18 µM and the “Residual r3β-HSD1 activity” value (r3β-HSD1) is reported as < 20 % of the control. The IC50 (r3β-HSD1) was 2.15 ± 0.27 µM, the “increase of inhibitory effect relative to CUR” value (r3β-HSD1) was 1 fold and the Mode action (r3β-HSD1) was “Mixed”. The half-lives [2] was 2 to 4 h, the Ki (h3β-HSD2) was 3.85 µM and the “Residual h3β-HSD2 activity” value (h3β-HSD2) was < 25 % of the control. The IC50 (h3β-HSD2) was 3.27 ± 0.38 µM and the Mode action (h3β-HSD2) was “Mixed”.
`CC(=O)[C@H]1CC[C@H]2[C@@H]3CC=C4C[C@@H](O)CC[C@]4(C)[C@H]3CC[C@]12C` [P5, pregnenolone] gave a Km (r3β-HSD1; read-out: apparent Km, substrate P5, r3β-HSD1, Michaelis-Menten kinetics) of 0.32 ± 0.1 µM and a Km (h3β-HSD2; read-out: apparent Km, substrate P5, h3β-HSD2, Michaelis-Menten kinetics) of 3.08 ± 0.81 µM.
